ChEMBL document CHEMBL1126068, “Renin inhibitors containing C-termini derived from mercaptoheterocycles” (J Med Chem, 1992)

How the values were obtained:
Renin = target: T1, Renin (Homo sapiens, UniProt P00797); assay: The compound was tested in vitro for inhibition of human plasma renin.; assay type: cell-free
T1 sequence (P00797 whole entry): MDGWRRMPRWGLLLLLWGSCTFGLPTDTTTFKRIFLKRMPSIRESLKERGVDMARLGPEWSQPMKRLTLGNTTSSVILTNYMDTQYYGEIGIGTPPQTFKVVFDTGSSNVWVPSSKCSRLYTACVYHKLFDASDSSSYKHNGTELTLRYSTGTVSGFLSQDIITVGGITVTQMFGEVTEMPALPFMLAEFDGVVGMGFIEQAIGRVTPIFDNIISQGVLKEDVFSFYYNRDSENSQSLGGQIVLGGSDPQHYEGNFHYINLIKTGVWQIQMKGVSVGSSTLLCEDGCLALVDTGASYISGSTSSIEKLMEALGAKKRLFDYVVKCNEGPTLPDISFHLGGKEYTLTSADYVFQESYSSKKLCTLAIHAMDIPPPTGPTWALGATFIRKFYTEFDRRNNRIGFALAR
How it was run: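 Lyophilized human plasma was reconstituted in distilled water on the assay day. Angiotensin I was measured by radioimmunoassay (commercial kit) at pH 7.4 in phosphate buffer, 37 °C, with PMSF to block angiotensinases. Inhibitors came from a 1 mM DMF stock serially diluted to 3–5 concentrations, run in duplicate and averaged. IC50 was calculated by linear regression.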

[1] = Inhibition of plasma renin determined at Peak change in mean arterial pressure at the dose of 0.44 mg/kg administered through intravenously in Rhesus monkeys.; assay type: functional; details: Cercopithecidae, route intravenous
How it was run: (§1)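 Conscious male and female rhesus monkeys kept on a low-sodium diet, given furosemide the evening before, and fasted 18 h before and during the study. MAP was read directly and blood drawn for PRA through chronic arterial access ports. Compound was given IV via venous catheter in 0.05% acetic acid/5% dextrose/H2O, 20 min after a vehicle control. Time courses were plotted and peak changes taken; N = 2.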

[2] = Peak change in mean arterial pressure (average) at the dose of 0.44 mg/kg administered through intravenously in Rhesus monkeys.; assay type: functional, Cercopithecidae, Artery; details: route intravenous; how it was run: as §1
[3] = Peak change in heart rate (average) at the dose of 0.44 mg/kg administered through intravenously in Rhesus monkeys.; assay type: functional, Cercopithecidae; details: route intravenous; how it was run: as §1
[4] = Peak change in mean arterial pressure (average) at the dose of 0.42 mg/kg administered through intravenously in Rhesus monkeys.; assay type: functional, Cercopithecidae, Artery; details: route intravenous; how it was run: as §1
[5] = Inhibition of plasma renin determined at Peak change in mean arterial pressure at the dose of 0.42 mg/kg administered through intravenously in Rhesus monkeys.; assay type: functional; details: Cercopithecidae, route intravenous; how it was run: as §1
[6] = Peak change in heart rate (average) at the dose of 0.42 mg/kg administered through intravenously in Rhesus monkeys.; assay type: functional, Cercopithecidae; details: route intravenous; how it was run: as §1
[7] = Peak change in heart rate (average) at the dose of 0.39 mg/kg administered through intravenously in Rhesus monkeys.; assay type: functional, Cercopithecidae; details: route intravenous; how it was run: as §1
[8] = Peak change in mean arterial pressure (average) at the dose of 0.39 mg/kg administered through intravenously in Rhesus monkeys.; assay type: functional, Cercopithecidae, Artery; details: route intravenous; how it was run: as §1
[9] = Inhibition of plasma renin determined at Peak change in mean arterial pressure at the dose of 0.39 mg/kg administered through intravenously in Rhesus monkeys.; assay type: functional; details: Cercopithecidae, route intravenous; how it was run: as §1
[10] = Peak change in heart rate (average) at the dose of 1.19 mg/kg administered through intravenously in Rhesus monkeys.; assay type: functional, Cercopithecidae; details: route intravenous; how it was run: as §1
[11] = Peak change in mean arterial pressure (average) at the dose of 1.19 mg/kg administered through intravenously in Rhesus monkeys.; assay type: functional, Cercopithecidae, Artery; details: route intravenous; how it was run: as §1
[12] = Inhibition of plasma renin determined at Peak change in mean arterial pressure at the dose of 1.19 mg/kg administered through intravenously in Rhesus monkeys.; assay type: functional; details: Cercopithecidae, route intravenous; how it was run: as §1
[13] = Peak change in mean arterial pressure (average) at the dose of 0.34 mg/kg administered through intravenously in Rhesus monkeys.; assay type: functional, Cercopithecidae, Artery; details: route intravenous; how it was run: as §1
[14] = Peak change in heart rate (average) at the dose of 0.34 mg/kg administered through intravenously in Rhesus monkeys.; assay type: functional, Cercopithecidae; details: route intravenous; how it was run: as §1
[15] = Inhibition of plasma renin determined at Peak change in mean arterial pressure at the dose of 0.34 mg/kg administered through intravenously in Rhesus monkeys.; assay type: functional; details: Cercopithecidae, route intravenous; how it was run: as §1
[16] = Peak change in heart rate (average) at the dose of 0.88 mg/kg administered through intravenously in Rhesus monkeys.; assay type: functional, Cercopithecidae; details: route intravenous; how it was run: as §1
[17] = Peak change in mean arterial pressure (average) at the dose of 0.88 mg/kg administered through intravenously in Rhesus monkeys.; assay type: functional, Cercopithecidae, Artery; details: route intravenous; how it was run: as §1
[18] = Inhibition of plasma renin determined at Peak change in mean arterial pressure at the dose of 0.88 mg/kg administered through intravenously in Rhesus monkeys.; assay type: functional; details: Cercopithecidae, route intravenous; how it was run: as §1
[19] = Peak change in mean arterial pressure (average) at the dose of 0.40 mg/kg administered through intravenously in Rhesus monkeys.; assay type: functional, Cercopithecidae, Artery; details: dose 0.4 mg/kg; route intravenous; how it was run: as §1
[20] = Peak change in heart rate (average) at the dose of 0.40 mg/kg administered through intravenously in Rhesus monkeys.; assay type: functional, Cercopithecidae; details: dose 0.4 mg/kg; route intravenous; how it was run: as §1
[21] = Inhibition of plasma renin determined at Peak change in mean arterial pressure at the dose of 0.40 mg/kg administered through intravenously in Rhesus monkeys.; assay type: functional; details: Cercopithecidae, route intravenous; how it was run: as §1
[22] = Peak change in heart rate (average) at the dose of 0.35 mg/kg administered through intravenously in Rhesus monkeys.; assay type: functional, Cercopithecidae; details: route intravenous; how it was run: as §1
[23] = Peak change in mean arterial pressure (average) at the dose of 0.35 mg/kg administered through intravenously in Rhesus monkeys.; assay type: functional, Cercopithecidae, Artery; details: route intravenous; how it was run: as §1
[24] = Inhibition of plasma renin determined at Peak change in mean arterial pressure at the dose of 0.35 mg/kg administered through intravenously in Rhesus monkeys.; assay type: functional; details: Cercopithecidae, route intravenous; how it was run: as §1

CCOC(=O)Cn1nnnc1SC[C@H](O)[C@H](CC1CCCCC1)NC(=O)[C@H](Cc1cnc[nH]1)NC(=O)[C@H](Cc1ccccc1)NC(=O)OC(C)(C)C
IC50 (Renin): 0.207 µM

CC(C)(C)OC(=O)N[C@@H](Cc1ccccc1)C(=O)N[C@@H](Cc1c[nH]cn1)C(=O)N[C@@H](CC1CCCCC1)[C@@H](O)CSc1nnc(Nc2ccccc2)s1
IC50 (Renin): 3.31 µM

CC(C)(C)OC(=O)N[C@@H](Cc1ccccc1)C(=O)N[C@@H](Cc1c[nH]cn1)C(=O)N[C@@H](CC1CCCCC1)[C@@H](O)CSc1nnc(C(F)(F)F)n1CCc1ccncc1
IC50 (Renin): 0.041 µM | inhibition in vivo at 0.44 mg/kg [1]: 93% | Peak deltaMAP [2]: -10 mmHg | Peak deltaHR [3]: -1 beats min-1

CC(C)(C)OC(=O)N[C@@H](Cc1ccccc1)C(=O)N[C@@H](Cc1cnc[nH]1)C(=O)N[C@@H](CC1CCCCC1)[C@@H](O)CSc1ccccn1
IC50 (Renin): 0.198 µM

CN(C)CCNC(=O)Cn1nnnc1SC[C@H](O)[C@H](CC1CCCCC1)NC(=O)[C@H](Cc1c[nH]cn1)NC(=O)[C@H](Cc1ccccc1)NC(=O)OC(C)(C)C
IC50 (Renin): 1.29 µM

CC(C)(C)OC(=O)N[C@@H](Cc1ccccc1)C(=O)N[C@@H](Cc1c[nH]cn1)C(=O)N[C@@H](CC1CCCCC1)[C@@H](O)CSc1nnnn1CCN1CCOCC1
Peak deltaMAP [4]: -10.5 mmHg | inhibition in vivo at 0.42 mg/kg [5]: 90% | Peak deltaHR [6]: -8 beats min-1 | IC50 (Renin): 0.039 µM

Cn1c(SC[C@H](O)[C@H](CC2CCCCC2)NC(=O)[C@H](Cc2c[nH]cn2)NC(=O)[C@H](Cc2ccccc2)NC(=O)OC(C)(C)C)nnc1C(F)(F)F
IC50 (Renin): 0.039 µM | Peak deltaHR [7]: -5 beats min-1 | Peak deltaMAP [8]: -11 mmHg | inhibition in vivo at 0.39 mg/kg [9]: 85%

CC(C)(C)OC(=O)N[C@@H](Cc1ccccc1)C(=O)N[C@@H](Cc1cnc[nH]1)C(=O)N[C@@H](CC1CCCCC1)[C@@H](O)CSc1nnnn1CC(N)=O
IC50 (Renin): 0.448 µM

CC(C)(C)OC(=O)N[C@@H](Cc1ccccc1)C(=O)N[C@@H](Cc1c[nH]cn1)C(=O)N[C@@H](CC1CCCCC1)[C@@H](O)CSC1CCCCC1
IC50 (Renin): 0.289 µM

CN1CCN(C(=O)Cn2nnnc2SC[C@H](O)[C@H](CC2CCCCC2)NC(=O)[C@H](Cc2c[nH]cn2)NC(=O)[C@H](Cc2ccccc2)NC(=O)OC(C)(C)C)CC1
IC50 (Renin): 0.359 µM

Cn1ccnc1SC[C@H](O)[C@H](CC1CCCCC1)NC(=O)[C@H](Cc1c[nH]cn1)NC(=O)[C@H](Cc1ccccc1)NC(=O)OC(C)(C)C
Peak deltaHR [10]: -3 beats min-1 | Peak deltaMAP [11]: -8.5 mmHg | inhibition in vivo at 1.19 mg/kg [12]: 75% | IC50 (Renin): 0.124 µM

CC(C)(C)OC(=O)N[C@@H](Cc1ccccc1)C(=O)N[C@@H](Cc1c[nH]cn1)C(=O)N[C@@H](CC1CCCCC1)[C@@H](O)CSc1nnnn1CCc1ccncc1
IC50 (Renin): 0.031 µM | Peak deltaMAP [13]: -22 mmHg | Peak deltaHR [14]: 1 beats min-1 | inhibition in vivo at 0.34 mg/kg [15]: 95%

C[n+]1ccc(CCn2nnnc2SC[C@H](O)[C@H](CC2CCCCC2)NC(=O)[C@H](Cc2c[nH]cn2)NC(=O)[C@H](Cc2ccccc2)NC(=O)OC(C)(C)C)cc1
IC50 (Renin): 0.678 µM

Cn1nc(C(F)(F)F)nc1SC[C@H](O)[C@H](CC1CCCCC1)NC(=O)[C@H](Cc1c[nH]cn1)NC(=O)[C@H](Cc1ccccc1)NC(=O)OC(C)(C)C
IC50 (Renin): 0.392 µM

CC(C)(C)OC(=O)N[C@@H](Cc1ccccc1)C(=O)N[C@@H](Cc1c[nH]cn1)C(=O)N[C@@H](CC1CCCCC1)[C@@H](O)CSc1ncc2ccccn12
IC50 (Renin): 0.708 µM

C=CCn1c(SC[C@H](O)[C@H](CC2CCCCC2)NC(=O)[C@H](Cc2c[nH]cn2)NC(=O)[C@H](Cc2ccccc2)NC(=O)OC(C)(C)C)nnc1C(F)(F)F
IC50 (Renin): 0.206 µM

CN(C)CCn1nnnc1SC[C@H](O)[C@H](CC1CCCCC1)NC(=O)[C@H](Cc1cnc[nH]1)NC(=O)[C@H](Cc1ccccc1)NC(=O)OC(C)(C)C
IC50 (Renin): 0.145 µM

Cn1cnnc1SC[C@H](O)[C@H](CC1CCCCC1)NC(=O)[C@H](Cc1c[nH]cn1)NC(=O)[C@H](Cc1ccccc1)NC(=O)OC(C)(C)C
Peak deltaHR [16]: 17 beats min-1 | IC50 (Renin): 0.081 µM | Peak deltaMAP [17]: -9 mmHg | inhibition in vivo at 0.88 mg/kg [18]: 90%

CC(C)(C)OC(=O)N[C@@H](Cc1ccccc1)C(=O)N[C@@H](Cc1c[nH]cn1)C(=O)N[C@@H](CC1CCCCC1)[C@@H](O)CSc1nnnn1CCc1ccc(O)cc1
IC50 (Renin): 0.033 µM

CC(C)(C)OC(=O)N[C@@H](Cc1ccccc1)C(=O)N[C@@H](Cc1c[nH]cn1)C(=O)N[C@@H](CC1CCCCC1)[C@@H](O)CS(=O)(=O)c1nnnn1CCc1cc[n+]([O-])cc1
Peak deltaMAP [19]: -12 mmHg | Peak deltaHR [20]: 23 beats min-1 | IC50 (Renin): 0.037 µM | inhibition in vivo at 0.4 mg/kg [21]: 98%

Cn1nnnc1SC[C@H](O)[C@H](CC1CCCCC1)NC(=O)[C@H](Cc1c[nH]cn1)NC(=O)[C@H](Cc1ccccc1)NC(=O)OC(C)(C)C
Peak deltaHR [22]: -5 beats min-1 | IC50 (Renin): 0.032 µM | Peak deltaMAP [23]: -9 mmHg | inhibition in vivo at 0.35 mg/kg [24]: 89%

CC(C)(C)OC(=O)N[C@@H](Cc1ccccc1)C(=O)N[C@@H](Cc1cnc[nH]1)C(=O)N[C@@H](CC1CCCCC1)[C@@H](O)CSc1nnnn1CC(=O)O
IC50 (Renin): 0.396 µM

Cc1ccnc(SC[C@H](O)[C@H](CC2CCCCC2)NC(=O)[C@H](Cc2cnc[nH]2)NC(=O)[C@H](Cc2ccccc2)NC(=O)OC(C)(C)C)n1
IC50 (Renin): 0.24 µM

CC(C)(C)OC(=O)N[C@@H](Cc1ccccc1)C(=O)N[C@@H](Cc1cnc[nH]1)C(=O)N[C@@H](CC1CCCCC1)[C@@H](O)CSc1nnnn1CC(=O)NCCN1CCOCC1
IC50 (Renin): 0.314 µM
